Rows were chosen to be rich in hits. Some 5% of all compounds tested hit in one or more screens of this group.
CHOP UPR activ = apoptotic UPR (CHOP) activation; 330,000 tested, 0.34% active; activation, % at 10 µM; CHO-CHOP luciferase reporter, luminescence; percent of tunicamycin response over DMSO baseline; AID 449763;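 active = at 10 µM dose, activation of 40% or more, normalized to positive control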;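 note: 100% = tunicamycin at 10 µg/mL and 0% = DMSO alone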
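Test system: CHO-CHOP cells, stable luciferase reporter of PERK-eIF2a-CHOP signalling | Quantity: 500 CHO-CHOP cells per well | Buffer or medium: F12 plus 10% serum | Compound dosing: 10 µM single point, 0.5% DMSO | Schedule: 6 h compound treatment, 37 °C | Signal: Luciferase luminescence | Control set: Tunicamycin high control, DMSO low control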
Mdm2-MdmX inh = inhibitors of human Mdm2/MdmX interaction; AID 485346; inhibition, % at 8 µM; SaOS-2 split-luciferase Mdm2/MdmX complementation, luminescence; 330,000 tested, 3% active; O15151+Q00987;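 active = inhibition of at least 50% at 8 µM in the primary screen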
UPR XBP1 act = activators of adaptive arm of unfolded protein response (XBP1) | CHO-XBP1 luciferase reporter, IRE1-XBP1 UPR activation, luminescence; percent of tunicamycin response, DMSO as zero | activation, % at 20 µM | 330,000 tested, 0.33% active | AID 463104;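 active = versus positive control, 20 µM dose yields 30% or more activation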;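 note: 100% = tunicamycin at 10 µg/mL and 0% = DMSO only wells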
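Assay system: IRE1-XBP1 luciferase reporter CHO line. Input: 1000 cells/well. Buffer or medium: F12 with 10% serum. Doses: 20 µM, 1% DMSO. Times: overnight seeding at 37 °C, 6 h compound treatment at 37 °C. Technique: Steady-Glo luciferase glow luminescence, 10 min after reagent addition.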
Beta apoptosis = beta cell apoptosis inhibition; protection from apoptosis, % (no concentration beside the values); INS-1E cytokine-induced death, ATP luminescence, 48 h; percent of positive-control rescue, neutral wells zero; AID 435005; 300,000 tested, 0.8% active;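 active = Every replicate reaches about 75%, or at least half do and their mean reaches it too, limit read from the data; inconclusive = At least half of replicates reach the limit but their mean does not; inactive = Under half of replicates reach the limit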;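 note: 0% = cytokine-treated negative control wells and 100% = positive control rescue; higher means more ATP so stronger rescue from cytokine killing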
CSC inhib = blocks cancer stem cells | cancer stem cell-like cells viability, luminescence | inhibition, % at 7.5 µM | 300,000 tested, 1.1% active | AID 2717; in the data active = inhibition above about 75%; inconclusive = no clear call, values can overlap the other calls; tested in HMLE shEcad cells
T cruzi inh = blocks replication of Trypanosoma cruzi; T. cruzi beta-gal in NIH3T3, luminescence, 90 h; inhibition, % (test concentration not listed); 300,000 tested, 1.4% active;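 active = mean inhibition across valid replicates above about 55%, limit read from the data; inconclusive = mean below that limit but half or more replicates reach it; inactive = mean below it, under half of replicates reach it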;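 note: signal also drops with host cell toxicity which is not excluded here; 0% = plate median of DMSO wells and 100% = zero luminescence signal; higher percent means less beta-gal luminescence so fewer parasites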
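Assay system: NIH/3T3 fibroblasts plus reporter T. cruzi. Amount: NIH/3T3 cells, 5,000 per well. Buffer or medium: DMEM, 2% fetal bovine serum. Doses: compound pinned at 50 nL/well, DMSO. Schedule: ≥90 h infection period, 3 h prior cell attachment. Signal: luminescent β-galactosidase signal after 60 min lysis. Read-out: parasite load inhibition, %.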
Mdm2-MdmX conf = confirmation of human Mdm2/MdmX interaction inhibitors. shares compounds with Mdm2-MdmX inh. Mdm2-MdmX binding, luminescent assay. inhibition, % at 8 µM. 10,000 tested, 55% active; in the data active = inhibition above about 40%
FLuc counter = counter-screen for Mdm2/MdmX inhibitors: full-length luciferase. shares compounds with Mdm2-MdmX inh. SaOS-2 full-length luciferase counterscreen, luminescence. inhibition, % at 8 µM. 6,200 tested, 77% active. AID 504607;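 active = mean inhibition at 8 µM reaching about 37%, which flags the compound as non-specific, limit read from the data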;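 note: p53-null SaOS-2 cells with luciferase driven by a doxycycline-inducible promoter; compound on cells about two nights before reading with doxycycline added after day one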
Numbers without * were called inactive; u = inconclusive; x = not tested or not shown.

SMILES | CHOP UPR activ | Mdm2-MdmX inh | UPR XBP1 act | Beta apoptosis | CSC inhib | T cruzi inh | Mdm2-MdmX conf | others
CC1(C)Oc2cc(N)c([N+](=O)[O-])cc2O1 | 2 | 5 | 0 | -3 | -5 | 3 | x
CN1CCN(c2ccccc2NC(=S)NC(=O)c2cc3ccccc3o2)CC1 | 27 | 92* | 5 | -4 | 1 | -12 | 18
CCc1cc(-c2[nH]ncc2-c2ccc3c(c2)OCO3)c(O)cc1O | -3 | 78* | -3 | -10 | 56 | -12 | 73* | FLuc counter=38*
COc1cc(OC)c(C(=O)O/N=C(\N)c2ccccc2)cc1OC | 3 | 57* | 4 | 2 | -13 | 28 | 4
CCc1ccc(NC(=O)[C@H](Cc2ccccc2)NC(=O)C2CCN(C(=O)[C@@H](N)CC(C)C)CC2)cc1 | -1 | 30 | -2 | x | 0 | -14 | x
CCC(C(=O)O/N=C(\N)c1ccc(Cl)cc1)c1ccccc1 (stereo not drawn) | 0 | 64* | -1 | -3 | -12 | 3 | 14
COc1ccccc1N1CCN(C(=O)CCNS(=O)(=O)c2cc(Br)cnc2N)CC1 | 1 | -9 | -4 | -6 | 3 | 17 | x
CCN(CC)CCCNc1nc(CN2CCOCC2)nc2sc3c(c12)CCC3 | 0 | 19 | -2 | -3 | 0 | 22 | x
COc1ccccc1/C=N/NC(=O)c1ccccc1Cl | -2 | 8 | 1 | -7 | -5 | -4 | x
Cc1cc(C)n(-c2nc(NCCN(C)C)c3c4c(sc3n2)COC(C)(C)C4)n1 | -1 | 65* | 1 | -1 | 6 | 27 | 37 | FLuc counter=63*
CCCCSc1nc(C)cc(SCC(=O)N/N=C/c2cccc(OC)c2O)n1 | -2 | 72* | 3 | 48 | u | 1 | 80* | FLuc counter=34
OC(COc1ccccc1)CN1CCCC1 (stereo not drawn) | 0 | -3 | 1 | -4 | 0 | -1 | x
CC[C@]12c3[nH]c4ccc(Cl)cc4c3CCN1C(=O)[C@@H](CC(=O)NC/C=C(\C)CCC=C(C)C)C[C@@H]2C(=O)N1CCN(C(=O)c2ccco2)CC1 | 12 | 66* | 18 | x | x | x | -11
NNC(=O)Cn1c(SCc2ccccc2)nc2ccccc21 | 1 | 3 | 2 | -3 | 0 | 1 | x
Cc1ccc(O)c(C(=O)/C=C/c2ccc3c(c2)OCCO3)c1 | 2 | 52* | 13 | 1 | 26 | -8 | 24
COc1ccc2[nH]c3c4c(ccc3c2c1)C(=O)C=CC4=O | -6 | 75* | -12 | x | x | x | 80* | FLuc counter=2
COc1ccccc1Nc1c2c(nc3ccccc13)CCC2 | 0 | 56* | 1 | 14 | 70 | 7 | 53* | FLuc counter=58*
COc1cc(-c2nnc(NC(=O)CCS(=O)(=O)c3ccccc3)o2)cc(OC)c1OC | -1 | 79* | -2 | x | 1 | -6 | 65* | FLuc counter=63*
CC(C)CN1Cc2ccccc2Oc2cc(Br)ccc2S1(=O)=O | 1 | 24 | -1 | x | x | x | x
CCC(=O)c1ccc(OCC(=O)NCC2(N3CCCCC3)CCCCC2)cc1 | 2 | 7 | 2 | x | -2 | 5 | x
CCOc1ccc(C2Nc3ccc4ccccc4c3-c3c2c(=O)oc2ccccc32)cc1 (stereo not drawn) | 5 | 68* | 8 | 48 | 28 | 66* | 7
CC(C)(C)C(=O)/C(=C/c1ccncc1)n1cncn1 | 25 | 100* | -6 | -36 | 53 | 47 | 100* | FLuc counter=51*
CC(=O)Nc1cc(C)nn1-c1nc(C)cc(C)n1 | 4 | -44 | -3 | 3 | -11 | -28 | x
COc1ccc(C)c2sc(N(CCCN(C)C)C(=O)c3ccc(S(=O)(=O)N4CCc5ccccc5C4)cc3)nc12 | x | x | x | x | -7 | 50 | x
S=C(Nc1ccc(Cl)c(Cl)c1)NC1CCN(Cc2ccccc2)CC1 | 3 | 97* | 14 | -3 | x | 44 | 52* | FLuc counter=28
SMILES | CHOP UPR activ | Mdm2-MdmX inh | UPR XBP1 act | Beta apoptosis | CSC inhib | T cruzi inh | Mdm2-MdmX conf | others
CCN(CC)CCN(C(=O)c1cc2c(ccc3ccccc32)oc1=O)c1nc2cc3c(cc2s1)OCCO3 | 19 | 100* | 210* | 102* | 91* | 21 | 33
COc1cccc(N2CCN(C(=O)c3[nH]c(C)c(C(C)=O)c3C)CC2)c1 | 1 | 54* | 0 | -8 | -9 | -30 | 68* | FLuc counter=42*
CCCCn1c(=N)n(CC(O)c2ccccc2)c2ccccc21 (stereo not drawn) | -1 | -33 | -2 | -6 | -3 | -7 | x
CC[C@H]1CC2CN3CCc4c([nH]c5c([C@H]6C[C@H]7[C@H](CC)CN(C)[C@@H](Cc8c6[nH]c6ccccc86)[C@H]7C(=O)OC)c(OC)ccc45)C(C(=O)OC)(C2)C13 | 9 | 93* | 21 | 49 | 103* | 51 | 83* | FLuc counter=37*
Cc1ccc(NC(=O)Cn2c(O)c(N=NC(N)=S)c3ccccc32)cc1 | 17 | 51* | 60* | 19 | 10 | -20 | 32 | FLuc counter=65*
N=c1n(Cc2ccccc2)c2ccccc2n1CC(O)COc1ccccc1 (stereo not drawn) | -3 | 38 | 2 | 18 | -19 | 8 | x
NC(=O)CNC(=O)c1ccc(Cl)cc1 | 0 | 0 | 1 | x | x | 3 | x
COc1cc(OC)c(/C=N/NC(N)=S)cc1Br | -1 | 25 | 3 | -14 | 1 | 19 | x
Oc1ccccc1C1Nc2cccc3cccc(c23)N1 | -1 | 1 | 6 | 3 | 0 | 4 | x
CCCS(=O)(=O)c1cnc(C2COc3ccccc3O2)nc1N (stereo not drawn) | -11 | 82* | -9 | 12 | u | -2 | 85* | FLuc counter=48*
N#Cc1ccsc1NC(=O)c1ccc(Cl)c([N+](=O)[O-])c1 | 4 | 61* | 2 | 25 | 23 | 4 | 56* | FLuc counter=112*
O=C(CCN1C(=O)C2CC=CCC2C1=O)Nc1cccc(Cl)c1 (stereo not drawn) | 0 | 32 | -2 | -2 | -13 | -2 | x
Cc1cccc(-c2noc(-c3ccc4c(c3)OCO4)n2)c1 | -2 | -93 | -2 | 4 | 3 | 0 | x
O=C(N=C1SC2CS(=O)(=O)CC2N1c1ccc(Cl)c(Cl)c1)C1CCCO1 (stereo not drawn) | 0 | 8 | -2 | 5 | 1 | -26 | x
Cc1cccc(NC(=O)CSc2nc3ccccc3c(=O)n2C)c1 | 0 | 11 | -1 | 6 | 7 | 14 | x
O=C(O)[C@H]1CC=C[C@H]2CCN(Cc3ccc(Cl)c(Cl)c3)C(=O)[C@@H]12 | 2 | 7 | 6 | x | x | x | x
COc1cccc(NC(=O)CCc2nc(-c3ccccc3F)no2)c1 | 1 | 6 | -2 | -2 | -21 | -21 | x

Source: PubChem BioAssay
